Assay results taken from ChEMBL document CHEMBL4028902, “Azetidine and Piperidine Carbamates as Efficient, Covalent Inhibitors of Monoacylglycerol Lipase” (J Med Chem, 2017).
pIC50: −log10 of the molar value.

Experiments:
Monoglyceride lipase = biological target: T1, Monoglyceride lipase (Homo sapiens, UniProt Q99685); experiment: Inhibition of human recombinant MAGL using 7-HCA as substrate preincubated for 30 mins followed by substrate addition measured after 60 mins by fluorescence assay
T1 sequence (Q99685 whole entry): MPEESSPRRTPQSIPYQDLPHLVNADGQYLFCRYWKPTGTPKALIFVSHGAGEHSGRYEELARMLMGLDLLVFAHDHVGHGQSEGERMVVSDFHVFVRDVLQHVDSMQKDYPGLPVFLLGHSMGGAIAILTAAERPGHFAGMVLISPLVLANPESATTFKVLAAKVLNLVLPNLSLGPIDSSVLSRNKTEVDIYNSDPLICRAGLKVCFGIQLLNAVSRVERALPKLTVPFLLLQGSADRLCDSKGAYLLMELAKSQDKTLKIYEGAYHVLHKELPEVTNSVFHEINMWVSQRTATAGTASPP
In short: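 Reaction started with 7-HCA (5 μM final), run 60 min, fluorescence Ex/Em 340/465. Percent inhibition versus no-compound and full-inhibition controls; IC50 from four-parameter fit.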

[1] = biological target: T2, Monoglyceride lipase (Homo sapiens) (UniProt Q99685); experiment: Ratio of Kinact to Ki for human recombinant MAGL using 7-HCA as substrate after 60 mins by fluorescence assay
T2 sequence (whole entry): T1 sequence (Q99685 whole entry)
In short: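 Run as the MAGL 7-HCA assay, but substrate added with no preincubation (T = 0), fluorescence read every minute at decreasing compound concentrations to give progress curves. kobs from each curve; kinact/KI from a plot of kobs against compound concentration.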

[2] = biological target: T3, Fatty-acid amide hydrolase 1 (Homo sapiens, UniProt O00519); experiment: Inhibition of human recombinant FAAH using arachidonoyl-AMC as substrate preincubated for 30 mins followed by substrate addition measured after 60 mins by fluorescence assay
T3 sequence (O00519 whole entry): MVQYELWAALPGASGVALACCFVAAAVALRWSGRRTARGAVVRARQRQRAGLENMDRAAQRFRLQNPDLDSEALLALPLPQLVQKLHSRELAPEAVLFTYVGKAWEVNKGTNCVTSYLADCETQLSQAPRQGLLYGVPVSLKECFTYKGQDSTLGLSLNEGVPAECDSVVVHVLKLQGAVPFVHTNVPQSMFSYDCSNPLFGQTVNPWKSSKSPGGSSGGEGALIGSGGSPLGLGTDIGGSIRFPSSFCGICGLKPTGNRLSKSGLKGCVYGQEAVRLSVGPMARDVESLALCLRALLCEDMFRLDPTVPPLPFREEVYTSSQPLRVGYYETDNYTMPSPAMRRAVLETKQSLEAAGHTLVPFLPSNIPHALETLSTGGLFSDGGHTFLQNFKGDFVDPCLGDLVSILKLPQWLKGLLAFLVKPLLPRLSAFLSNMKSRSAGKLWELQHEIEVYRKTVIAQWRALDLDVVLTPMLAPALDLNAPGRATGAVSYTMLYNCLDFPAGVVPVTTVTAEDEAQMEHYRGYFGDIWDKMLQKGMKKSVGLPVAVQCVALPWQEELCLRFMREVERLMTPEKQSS
In short: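 Human recombinant FAAH (0.0125 unit final) in 50 mM Tris pH 9.0, 1 mM EDTA, preincubated 30 min at room temperature with compound (final 30 μM–0.3 nM). Arachidonoyl-AMC added (5 μM final), reaction run 60 min, fluorescence Ex/Em 355/460. Percent inhibition versus no-compound and full-inhibition controls.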

[3] = Lipophilicity, log D of the compound; assay type: physicochemical; conditions: octanol/water

Structure (SMILES) | pIC50 (Monoglyceride lipase) | Ratio [1] [M⁻¹ s⁻¹] | pIC50 [2] | logD [3]
O=C(OC(C(F)(F)F)C(F)(F)F)N1CC(N2CCN(c3ncccn3)CC2)C1 | 8.49 | 18000 | 5.60 | 2.9
O=C(OC(C(F)(F)F)C(F)(F)F)N1CC(c2ccn(-c3ccc(F)c(F)c3)n2)C1 | 9.74 | 978000 | 6.17 | 4.6
O=C(OC(C(F)(F)F)C(F)(F)F)N1CC(c2nc(-c3ccccc3)no2)C1 | 9.42 | 840000 | 6.38 | 4.2
O=C(OC(C(F)(F)F)C(F)(F)F)N1CC(c2ccn(-c3cnccn3)n2)C1 | 9.13 | 329000 | 5.96 | 2.8
O=C(OC(C(F)(F)F)C(F)(F)F)N1CC(c2ccnc(N3CCOCC3)n2)C1 | 8.72 | 121000 | < 4.52 | 3

The next lines start with the values.

pIC50 (Monoglyceride lipase) | Ratio [1] [M⁻¹ s⁻¹] | pIC50 [2] | logD [3] | Structure (SMILES)
9.39 | 791000 | 6.80 | 4.4 | O=C(OC(C(F)(F)F)C(F)(F)F)N1CC(c2ccn(Cc3ccccc3)n2)C1
7.41 | 4050 | < 4.70 | 2.4 | Cn1ccc(C2CN(C(=O)OC(C(F)(F)F)C(F)(F)F)C2)n1
8.72 | 102000 | 5.03 | 3.2 | O=C(OC(C(F)(F)F)C(F)(F)F)N1CC(c2ccn(C3CCOCC3)n2)C1
9.52 | 293000 | 6.31 | 5.7 | O=C(OC(C(F)(F)F)C(F)(F)F)N1CC(c2cc(-c3ccccc3)n(-c3ccccc3)n2)C1
